Assay results taken from ChEMBL document CHEMBL5674890, “Selective inhibition of CBP/p300 HAT by A-485 results in suppression of lipogenesis and hepatic gluconeogenesis” (Cell Death Dis, 2020).
The source made the active and inactive calls. No cut-off for these calls is given here.

Columns and labels:
Hepatocyte [1] = assay: Inhibition of lipogenesis in mouse primary hepatocytes assessed as decrease in SCD1 mRNA expression at 3 uM in presence of 100 nM insulin and 5 to 25 mM glucose measured after 18 hrs by RT-qPCR assay; assay type: functional, cell-based
Outline: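 Primary hepatocytes isolated from C57BL/6 mice by two-step perfusion. Cells incubated 18 h with 3 μM inhibitor, with 0 or 100 nM insulin and 5 or 25 mM glucose. Transcripts quantified by SYBR Green RT-qPCR after Trizol RNA extraction; proteins by western blot of lysates. Mean ± SEM.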

[2] = target: CREB-binding protein/Histone acetyltransferase p300 (Homo sapiens) (UniProt Q09472+Q92793); assay: Inhibition of CBP/p300 in mouse primary hepatocytes stimulated with 100 uM 8-Br-cAMP assessed as decrease in half-life of endogenous FOXO1 at 3 uM in presence of 10 ug/ml cycloheximide; assay type: cell-based; settings: Primary hepatocyte
Chain of CREB-binding protein/Histone acetyltransferase p300 (Homo sapiens) (Q09472 whole entry, looked up): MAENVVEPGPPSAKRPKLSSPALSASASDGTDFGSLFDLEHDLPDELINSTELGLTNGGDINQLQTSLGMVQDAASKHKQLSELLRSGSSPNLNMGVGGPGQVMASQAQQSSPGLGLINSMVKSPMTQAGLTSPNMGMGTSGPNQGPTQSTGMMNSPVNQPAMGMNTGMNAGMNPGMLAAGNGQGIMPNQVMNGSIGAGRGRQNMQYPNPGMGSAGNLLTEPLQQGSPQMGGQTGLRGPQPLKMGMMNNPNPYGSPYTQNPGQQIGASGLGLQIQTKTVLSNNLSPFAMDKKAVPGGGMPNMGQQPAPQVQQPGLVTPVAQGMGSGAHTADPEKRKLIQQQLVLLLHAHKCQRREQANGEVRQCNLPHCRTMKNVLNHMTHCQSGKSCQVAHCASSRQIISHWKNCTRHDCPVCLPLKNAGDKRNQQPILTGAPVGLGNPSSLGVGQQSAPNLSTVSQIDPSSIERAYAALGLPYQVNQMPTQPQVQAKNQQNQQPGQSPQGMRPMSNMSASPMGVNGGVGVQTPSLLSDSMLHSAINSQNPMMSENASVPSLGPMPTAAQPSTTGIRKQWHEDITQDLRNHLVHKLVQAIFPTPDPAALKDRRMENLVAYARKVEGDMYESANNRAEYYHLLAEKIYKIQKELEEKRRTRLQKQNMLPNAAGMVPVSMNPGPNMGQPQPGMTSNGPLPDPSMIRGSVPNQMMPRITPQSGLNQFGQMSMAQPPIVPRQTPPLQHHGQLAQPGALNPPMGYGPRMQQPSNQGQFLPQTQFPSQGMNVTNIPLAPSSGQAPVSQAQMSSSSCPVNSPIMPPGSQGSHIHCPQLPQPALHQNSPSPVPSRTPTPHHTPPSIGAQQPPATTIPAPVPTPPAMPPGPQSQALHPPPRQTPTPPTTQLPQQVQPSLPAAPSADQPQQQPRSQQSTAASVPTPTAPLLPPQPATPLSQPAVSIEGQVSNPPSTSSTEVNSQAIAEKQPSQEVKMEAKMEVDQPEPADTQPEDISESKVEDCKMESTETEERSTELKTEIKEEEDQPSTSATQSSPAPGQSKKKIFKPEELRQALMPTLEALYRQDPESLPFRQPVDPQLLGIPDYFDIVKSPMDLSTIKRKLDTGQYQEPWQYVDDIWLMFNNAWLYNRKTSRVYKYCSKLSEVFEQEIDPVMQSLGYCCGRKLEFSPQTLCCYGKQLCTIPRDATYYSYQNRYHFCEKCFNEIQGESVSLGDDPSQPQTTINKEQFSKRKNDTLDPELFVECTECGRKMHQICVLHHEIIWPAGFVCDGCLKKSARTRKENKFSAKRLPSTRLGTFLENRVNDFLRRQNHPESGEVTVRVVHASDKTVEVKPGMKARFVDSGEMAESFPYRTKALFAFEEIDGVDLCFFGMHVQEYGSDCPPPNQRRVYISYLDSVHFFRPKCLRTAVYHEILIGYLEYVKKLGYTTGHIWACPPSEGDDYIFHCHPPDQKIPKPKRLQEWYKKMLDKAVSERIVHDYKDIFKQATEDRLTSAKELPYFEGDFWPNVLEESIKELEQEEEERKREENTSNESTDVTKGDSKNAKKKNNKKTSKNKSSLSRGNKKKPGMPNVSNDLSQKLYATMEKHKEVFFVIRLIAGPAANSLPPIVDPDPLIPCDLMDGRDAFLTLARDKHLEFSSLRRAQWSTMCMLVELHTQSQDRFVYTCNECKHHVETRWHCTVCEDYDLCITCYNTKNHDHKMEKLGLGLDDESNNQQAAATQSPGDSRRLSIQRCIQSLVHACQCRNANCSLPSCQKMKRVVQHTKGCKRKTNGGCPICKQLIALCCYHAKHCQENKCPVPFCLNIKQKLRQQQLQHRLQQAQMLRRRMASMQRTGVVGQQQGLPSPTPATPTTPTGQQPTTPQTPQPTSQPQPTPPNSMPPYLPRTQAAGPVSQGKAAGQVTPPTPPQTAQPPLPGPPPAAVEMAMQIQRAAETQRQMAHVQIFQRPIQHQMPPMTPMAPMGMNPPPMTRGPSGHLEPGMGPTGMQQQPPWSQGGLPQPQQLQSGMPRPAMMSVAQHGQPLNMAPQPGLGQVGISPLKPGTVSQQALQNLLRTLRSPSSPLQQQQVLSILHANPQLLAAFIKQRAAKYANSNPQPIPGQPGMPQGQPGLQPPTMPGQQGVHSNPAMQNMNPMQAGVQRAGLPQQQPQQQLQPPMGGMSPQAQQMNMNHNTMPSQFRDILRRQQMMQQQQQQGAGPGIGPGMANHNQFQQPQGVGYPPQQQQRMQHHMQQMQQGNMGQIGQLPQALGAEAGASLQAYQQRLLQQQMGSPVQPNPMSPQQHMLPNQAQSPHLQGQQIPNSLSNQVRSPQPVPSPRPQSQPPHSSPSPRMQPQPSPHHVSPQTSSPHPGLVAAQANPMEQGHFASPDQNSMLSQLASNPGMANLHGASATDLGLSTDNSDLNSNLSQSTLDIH
Chain of CREB-binding protein/Histone acetyltransferase p300 (Homo sapiens) (Q92793 whole entry, looked up): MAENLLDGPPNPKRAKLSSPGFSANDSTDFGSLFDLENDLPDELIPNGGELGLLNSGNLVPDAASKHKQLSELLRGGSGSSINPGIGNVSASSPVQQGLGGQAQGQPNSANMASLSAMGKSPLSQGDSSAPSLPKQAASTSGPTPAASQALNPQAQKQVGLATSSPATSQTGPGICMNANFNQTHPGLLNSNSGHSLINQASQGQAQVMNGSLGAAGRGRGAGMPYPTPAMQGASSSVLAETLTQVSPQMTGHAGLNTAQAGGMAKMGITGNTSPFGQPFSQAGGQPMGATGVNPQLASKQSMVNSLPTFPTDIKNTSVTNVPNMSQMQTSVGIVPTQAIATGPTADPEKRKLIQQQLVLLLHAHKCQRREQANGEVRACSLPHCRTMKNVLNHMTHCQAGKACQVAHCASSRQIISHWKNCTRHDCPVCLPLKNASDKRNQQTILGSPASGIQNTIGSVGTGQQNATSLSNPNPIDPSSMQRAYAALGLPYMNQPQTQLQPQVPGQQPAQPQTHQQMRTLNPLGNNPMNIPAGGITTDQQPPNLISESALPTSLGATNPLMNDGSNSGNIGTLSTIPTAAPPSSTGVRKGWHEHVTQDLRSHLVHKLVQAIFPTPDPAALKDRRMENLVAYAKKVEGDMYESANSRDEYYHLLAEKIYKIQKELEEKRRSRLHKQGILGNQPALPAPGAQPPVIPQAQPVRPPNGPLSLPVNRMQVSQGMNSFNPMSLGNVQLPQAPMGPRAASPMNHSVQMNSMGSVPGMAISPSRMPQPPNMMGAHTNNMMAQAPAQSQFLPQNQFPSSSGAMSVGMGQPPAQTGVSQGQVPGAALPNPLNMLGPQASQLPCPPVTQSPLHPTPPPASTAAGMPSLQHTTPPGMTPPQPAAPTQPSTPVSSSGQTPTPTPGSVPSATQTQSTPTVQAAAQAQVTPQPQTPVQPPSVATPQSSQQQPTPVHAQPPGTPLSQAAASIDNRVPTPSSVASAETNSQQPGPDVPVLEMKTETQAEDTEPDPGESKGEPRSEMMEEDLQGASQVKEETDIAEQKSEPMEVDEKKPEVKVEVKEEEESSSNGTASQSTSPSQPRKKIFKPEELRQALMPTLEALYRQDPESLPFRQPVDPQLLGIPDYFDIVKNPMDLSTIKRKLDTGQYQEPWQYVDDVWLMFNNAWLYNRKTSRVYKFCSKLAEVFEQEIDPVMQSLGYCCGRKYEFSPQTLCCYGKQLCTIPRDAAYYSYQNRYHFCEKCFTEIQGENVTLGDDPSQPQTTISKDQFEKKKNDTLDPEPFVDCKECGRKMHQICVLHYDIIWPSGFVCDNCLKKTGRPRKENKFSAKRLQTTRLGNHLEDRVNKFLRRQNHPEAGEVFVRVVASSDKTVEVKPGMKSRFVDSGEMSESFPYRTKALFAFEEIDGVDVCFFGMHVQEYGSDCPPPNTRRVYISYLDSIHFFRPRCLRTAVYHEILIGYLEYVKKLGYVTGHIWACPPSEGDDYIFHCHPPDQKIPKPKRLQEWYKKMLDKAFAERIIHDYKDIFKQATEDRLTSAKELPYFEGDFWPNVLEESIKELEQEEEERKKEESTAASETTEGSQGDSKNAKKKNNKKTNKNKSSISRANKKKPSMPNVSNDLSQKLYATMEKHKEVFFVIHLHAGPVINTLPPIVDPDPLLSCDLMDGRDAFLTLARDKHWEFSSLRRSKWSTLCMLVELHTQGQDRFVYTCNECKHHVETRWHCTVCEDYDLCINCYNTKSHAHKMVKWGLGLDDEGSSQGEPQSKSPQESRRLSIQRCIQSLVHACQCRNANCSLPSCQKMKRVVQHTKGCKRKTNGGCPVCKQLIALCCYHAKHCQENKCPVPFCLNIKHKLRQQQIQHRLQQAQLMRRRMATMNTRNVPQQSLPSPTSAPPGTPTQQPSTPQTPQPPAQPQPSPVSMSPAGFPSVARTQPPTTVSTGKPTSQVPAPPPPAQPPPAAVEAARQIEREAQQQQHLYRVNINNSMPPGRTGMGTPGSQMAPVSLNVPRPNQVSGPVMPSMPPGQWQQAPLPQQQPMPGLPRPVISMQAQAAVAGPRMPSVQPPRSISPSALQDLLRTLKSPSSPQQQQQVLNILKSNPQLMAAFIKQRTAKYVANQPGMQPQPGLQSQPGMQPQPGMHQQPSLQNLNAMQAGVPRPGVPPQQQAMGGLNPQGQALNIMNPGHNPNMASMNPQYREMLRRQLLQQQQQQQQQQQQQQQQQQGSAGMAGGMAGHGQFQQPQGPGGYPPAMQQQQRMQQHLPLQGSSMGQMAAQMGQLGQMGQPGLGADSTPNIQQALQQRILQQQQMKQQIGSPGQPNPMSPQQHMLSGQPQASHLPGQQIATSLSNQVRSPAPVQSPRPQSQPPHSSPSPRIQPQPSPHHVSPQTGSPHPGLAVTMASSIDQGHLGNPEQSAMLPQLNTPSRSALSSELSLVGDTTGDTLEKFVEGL
Outline: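 Primary mouse hepatocytes in 100 μM 8-Br-cAMP treated with 3 μM compound and 10 μg/ml cycloheximide for the indicated times. Endogenous FOXO1 immunoblotted; band intensity quantified. Three independent experiments.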

Mus musculus [3] = assay: Anti-obesity activity in 16 hrs fasted C57BL/6 mouse supplemented with normal chow diet assessed as decrease in blood glucose level at 20 mg/kg/day, ip administered for 1 week measured after 30 mins by intraperitoneal glucose tolerance test; assay type: functional, organism-based; settings: time 1.0 weeks
Outline: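 Male C57BL/6 mice on normal chow, 8 weeks old, given 20 mg·kg−1·day−1 ip daily for 7 days. After 16 h fasting, glucose 2 g/kg body weight ip; blood glucose read during the test. Mean ± SEM, n = 5–9; t test or ANOVA, P < 0.05.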

Mus musculus [4] = assay: Inhibition of hepatic lipogenesis in C57BL/6 mouse supplemented with normal chow diet assessed as decrease in total cholesterol level at 20 mg/kg/day, ip administered for 1 week; assay type: functional, organism-based; settings: time 1.0 weeks
Outline: (§1)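 Male C57BL/6 mice received ip A-485 at 20 mg·kg−1·day−1 for 7 days, versus vehicle. NCD mice were 8 weeks old. HFD mice had been on high-fat diet for 14 weeks from 5 weeks of age. Liver triglyceride and total cholesterol content was determined. n = 5–9; mean ± SEM.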

Mus musculus [5] = assay: Inhibition of lipogenesis in C57BL/6 mouse supplemented with high-fat diet assessed as decrease in LPL mRNA expression at 20 mg/kg/day, ip administered for 1 week measured measured by RT-qPCR assay; assay type: functional, organism-based; settings: time 1.0 weeks
Outline: (§2)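 Male C57BL/6 mice were fed high-fat diet for 14 weeks from 5 weeks of age, then injected ip with 20 mg·kg−1·day−1 for 7 days or given vehicle. Epididymal and inguinal WAT were weighed, examined by H&E, and analysed. Transcripts were measured by Trizol/SYBR Green RT-qPCR; proteins by western blot. n = 5–9; mean ± SEM.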

Mus musculus [6] = assay: Inhibition of hepatic lipogenesis in C57BL/6 mouse supplemented with high fat diet assessed as decrease in total cholesterol level at 20 mg/kg/day, ip administered for 1 week; assay type: functional, organism-based; settings: time 1.0 weeks; outline: as §1
Adipocyte [7] = assay: Inhibition of lipogenesis in mouse adipocytes isolated stromal vascular cells assessed as decrease in ChREBP mRNA expression measured after 24 hrs by RT-qPCR assay; assay type: functional, cell-based
Outline: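 Stromal vascular cells from inguinal WAT of C57BL/6 mice, grown in DMEM/F12 + 10% FBS at 37 °C, 10% CO2. At confluence, induced 48 h with 5 μg/ml insulin, 1 μM dexamethasone, 0.5 mM isobutylmethylxanthine, then 6 days in 5 μg/ml insulin; fully differentiated day 8. Mature adipocytes exposed to inhibitor 24 h. Total RNA by Trizol, SYBR Green RT-qPCR; protein by western blot.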

Mus musculus [8] = assay: Inhibition of lipogenesis in C57BL/6 mouse supplemented with high-fat diet assessed as decrease in ACC mRNA expression at 20 mg/kg/day, ip administered for 1 week measured by RT-qPCR assay; assay type: functional, organism-based; settings: time 1.0 weeks; outline: as §2
Mus musculus [9] = assay: Inhibition of lipogenesis in C57BL/6 mouse supplemented with high-fat diet assessed as decrease in FASN mRNA expression at 20 mg/kg/day, ip administered for 1 week measured by RT-qPCR assay; assay type: functional, organism-based; settings: time 1.0 weeks; outline: as §2
Mus musculus [10] = assay: Inhibition of lipogenesis in C57BL/6 mouse supplemented with normal chow diet assessed as effect on MCAD mRNA expression at 20 mg/kg/day, ip administered for 1 week measured by RT-qPCR assay; assay type: functional, organism-based; settings: time 1.0 weeks
Outline: (§3)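 Eight-week-old male C57BL/6 mice on normal chow were given 20 mg·kg−1·day−1 ip daily for 7 days or vehicle. Epididymal WAT was collected. Lipogenic, adipogenic and fatty-acid-oxidation transcripts were quantified by Trizol extraction and SYBR Green RT-qPCR. FAS, ACC, PPARγ and C/EBPα protein were assessed by western blot. n = 5–9; mean ± SEM.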

Mus musculus [11] = assay: Inhibition of lipogenesis in C57BL/6 mouse supplemented with normal chow diet assessed as decrease in C/EBPalpha mRNA expression at 20 mg/kg/day, ip administered for 1 week measured measured by RT-qPCR assay; assay type: functional, organism-based; settings: time 1.0 weeks; outline: as §3
Mus musculus [12] = assay: Anti-obesity activity in C57BL/6 mouse supplemented with high fat diet assessed as improvement in glucose tolerance at 20 mg/kg/day, ip administered for 1 week measured by intraperitoneal glucose tolerance test; assay type: functional, organism-based; settings: time 1.0 weeks
Outline: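 High-fat diet mice (male C57BL/6, 14 weeks on HFD from 5 weeks of age), ip 20 mg·kg−1·day−1 for 7 days. 16 h fast, then glucose 2 g/kg body weight ip; blood glucose tracked during the test.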

Mus musculus [13] = assay: Anti-obesity activity in C57BL/6 mouse supplemented with high fat diet assessed as decrease in blood glucose level at 20 mg/kg/day, ip administered for 1 week measured by pyruvate tolerance test; assay type: functional, organism-based; settings: time 1.0 weeks
Outline: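 High-fat diet male C57BL/6 mice (14 weeks on HFD from 5 weeks of age) dosed ip at 20 mg·kg−1·day−1 for 7 days. 16 h fast, then pyruvate 2 g/kg body weight ip; blood glucose tracked.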

Mus musculus [14] = assay: Inhibition of lipogenesis in C57BL/6 mouse supplemented with high-fat diet assessed as decrease in ChREBP mRNA expression at 20 mg/kg/day, ip administered for 1 week measured by RT-qPCR assay; assay type: functional, organism-based; settings: time 1.0 weeks; outline: as §2
Adipocyte [15] = assay: Inhibition of lipogenesis in mouse adipocytes isolated stromal vascular cells assessed as decrease in C/EBPalpha protein expression measured after 24 hrs by western blot analysis; assay type: functional, cell-based
Mus musculus [16] = assay: Inhibition of lipogenesis in C57BL/6 mouse supplemented with normal chow diet assessed as decrease in ACC protein expression at 20 mg/kg/day, ip administered for 1 week measured by western blot analysis; assay type: functional, organism-based; settings: time 1.0 weeks; outline: as §3
Hepatocyte [17] = assay: Inhibition of glucogenesis in mouse primary hepatocytes stimulated with 100 uM 8-Br-cAMP assessed as decrease in PEPCK protein expression at 3 uM in presence of cAMP measured after 16 hrs by western blot
Hepatocyte [18] = assay: Inhibition of glucogenesis in mouse primary hepatocytes stimulated with 100 uM 8-Br-cAMP assessed as decrease in glucose production at 3 uM in combination with 2 mM metformin; assay type: functional, cell-based
Outline: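 Primary mouse hepatocytes pretreated with 100 nM dexamethasone for 16 h. Glucose production then measured in glucose-free DMEM with 1 mM pyruvate, 10 mM lactate and 0.25% BSA, in the presence of 100 μM 8-Br-cAMP, with 3 μM compound plus 2 mM metformin. Medium glucose assayed colorimetrically. Three independent experiments.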

In the case of `CNC(=O)Nc1ccc2c(c1)CCS21OC(=O)N(CC(=O)N(Cc2ccc(F)cc2)[C@@H](C)C(F)(F)F)C1=O` (stereo partly drawn), the inhibition (Hepatocyte [1]) is reported as “Active”, the inhibition [2] is reported as “Active” and the Activity (Mus musculus [3]) is reported as “Active”. For the same compound, the inhibition (Mus musculus [4]) was “Active”, the inhibition (Mus musculus [5]) was “Active” and the inhibition (Mus musculus [6]) was “Active”. For the same compound, the inhibition (Adipocyte [7]) was “Active”, the inhibition (Mus musculus [8]) was “Active” and the inhibition (Mus musculus [9]) was “Active”. The inhibition (Mus musculus [10]) was “inactive”, the inhibition (Mus musculus [11]) was “Active” and the Activity (Mus musculus [12]) was “Active”. The Activity (Mus musculus [13]) was “Active”, the inhibition (Mus musculus [14]) was “Active” and the inhibition (Adipocyte [15]) was “Active”. The inhibition (Mus musculus [16]) was “Active”, the inhibition (Hepatocyte [17]) was “Active” and the inhibition (Hepatocyte [18]) was “Active”.
